“Also recorded” adds a separate entry of the source. * marks the point of attachment. AMC = Cc1cc(=O)oc2cc(N*)ccc12; Boc = CC(C)(C)OC(=O)*
What was measured:
MDA-MB-468 cells [1] = assay: MTT assay; type: cell-based, human; settings: for cells survived (MTT): MDA-MB-468
In short: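 MDA-MB-468 cells in log phase were seeded at 3 × 10^3 per well and settled 12 h (37 °C, 5% CO2). They were then exposed to the test compound at 25, 50 or 100 µM in medium for 3, 6 or 12 h. MTT (5 mg/mL stock in PBS, pH 7.4) was added for 4 h, and formazan was dissolved in 10% SDS/PBS. Absorbance was read at 570/680 nm. Viability (%) = mean treated absorbance / mean control absorbance × 100.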

furin [2] = biological target: T1, furin (Homo sapiens, UniProt P09958); assay: Michaelis-Menten kinetics of furin cleavage; type: biochemical
furin [3] = biological target: T1, furin; assay: Time course HPLC analysis of furin-controlled condensation; type: biochemical; settings: 100 µM, 1 nmol/U of furin, 37 °C
In short: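 The non-radioactive analogue (100 µM) was incubated with furin (1 nmol/U) at 37 °C. Mixtures were analysed by HPLC eluted with CH3CN and water, each containing 0.1% TFA, against the untreated compound in water.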

MDA-MB-468 cells [4] = assay: Cell permeability of 1-Cold by fluorescence cell imaging; type: cell-based, human; settings: 100 µM, 37 °C, 0.5 h, fluorescence microscopy
In short: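 MDA-MB-468 breast adenocarcinoma cells were grown in DMEM with 10% FBS at 37 °C under 5% CO2. Cells (3 × 10^6) were exposed to the test compound (100 µM, 37 °C, 0.5 h) and washed three times with PBS. They were then imaged live on an inverted fluorescence microscope in the DAPI channel, with DIC overlay. The probe emits at 450 nm after intracellular furin-driven condensation.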

[5] = Nanoparticle characterisation after furin incubation; type: physicochemical; settings: 100 μM, furin 1 nmol/U, pH 7.4, 37 °C, 4 h vs before incubation
In short: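 The non-radioactive analogue (100 µM) was incubated with furin (1 nmol/U) for 4 h at 37 °C. UV-vis spectra were recorded at room temperature. For TEM (200 kV), carbon-coated copper grids were dipped in the suspension, plunged into liquid nitrogen and freeze-dried. SEM was run on the same mixture. One furin unit releases 1 pmol MCA from Boc-RVRR-MCA per minute at 30 °C.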

MDA-MB-468 cells [6] = assay: Cell uptake of 1; type: cell-based, human; settings: 30 min; 600,000 MDA-MB-468 cells, 1 µCi of 1; γ-counter
In short: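 MDA-MB-468 cells (600,000 per well) were seeded for 6 h. Medium was then replaced with fresh medium carrying 1 µCi of the 18F-labelled probe per well. Cells and medium were harvested at 5, 10, 20, 30, 60 and 90 min, and radioactivity was counted on a γ-counter.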

[7] = Pharmacokinetic study of 1 in mice after i.v. administration; type: in vivo; settings: i.v. about 3.0 mCi/kg, n = 5
In short: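 Mice received the 18F radiotracer intravenously at about 3.0 mCi/kg. Mean plasma concentration–time profiles were fitted to a two-compartment model, from which t1/2, AUC0-t, CLtot, Vd and Cmax were derived.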

MDA-MB-468 cells [8] = assay: Cellular efflux titration; type: cell-based, human; settings: 120 min efflux
In short: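 MDA-MB-468 cells (1 million per well) were loaded for 1 h at 37 °C with 4 μCi of the 18F probe plus 0, 5, 25 or 50 μM of its non-radioactive analogue. Medium was then refreshed, marking efflux time 0. At 5–120 min the medium was exchanged and the removed medium was γ-counted. Cells were harvested and counted at 120 min to back-calculate total radioactivity at time 0.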

MDA-MB-468 tumor = assay: MicroPET tumor uptake in MDA-MB-468 tumor-bearing nude mice; type: in vivo; settings: for tumor uptake of 1: PET, n = 4
In short: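 Female BALB/c nude mice (4–8 weeks) received subcutaneous foreleg xenografts of 4 × 10^7 MDA-MB-468 cells in PBS, grown 4–6 weeks. Under isoflurane, mice were randomised to tail-vein dosing: 85 µCi of the 18F probe alone, or the probe plus 20 µmol/kg of its non-radioactive analogue. Ten-minute static PET scans were taken at 10 min to 6 h, reconstructed by 3D OSEM without attenuation or scatter correction. Decay-corrected ROI values were converted assuming 1 g/mL tissue density and divided by administered activity to give %ID/g.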

furin [9] = biological target: T1, furin; settings: 30 °C; ref Bachem; cited from earlier work

T1 sequence (P09958 108-595 limits assumed): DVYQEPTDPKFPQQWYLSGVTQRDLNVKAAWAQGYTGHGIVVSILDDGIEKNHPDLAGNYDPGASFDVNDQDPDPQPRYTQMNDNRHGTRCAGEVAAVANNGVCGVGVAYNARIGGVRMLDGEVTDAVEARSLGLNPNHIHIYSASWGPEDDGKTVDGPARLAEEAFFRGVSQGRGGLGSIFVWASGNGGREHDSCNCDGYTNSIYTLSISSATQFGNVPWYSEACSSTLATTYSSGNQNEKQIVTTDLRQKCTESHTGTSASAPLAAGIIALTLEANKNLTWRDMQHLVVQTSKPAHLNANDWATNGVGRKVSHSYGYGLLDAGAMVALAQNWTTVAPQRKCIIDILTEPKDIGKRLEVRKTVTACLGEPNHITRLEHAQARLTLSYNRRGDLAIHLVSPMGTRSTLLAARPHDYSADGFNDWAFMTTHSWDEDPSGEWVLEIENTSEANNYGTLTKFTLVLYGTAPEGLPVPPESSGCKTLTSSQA

In the case of `CC(=O)N[C@@H](CCCNC(=N)N)C(=O)N[C@H](C(=O)N[C@@H](CCCNC(=N)N)C(=O)N[C@@H](CCCNC(=N)N)C(=O)N[C@@H](CSSC(C)(C)C)C(=O)N[C@@H](CCCCNC(=O)c1ccc(F)cc1)C(=O)Nc1ccc2nc(C#N)sc2c1)C(C)C` [1-Cold], the “cells survived (MTT)” value (MDA-MB-468 cells [1]; 25 µM, 3 h) is reported as 110%, the “cells survived (MTT)” value (MDA-MB-468 cells [1]; 25 µM, 12 h) is reported as 98% and the “cells survived (MTT)” value (MDA-MB-468 cells [1]; 50 µM, 3 h) is reported as 103%. For the same compound, the “cells survived (MTT)” value (MDA-MB-468 cells [1]; 50 µM, 12 h) was 105%, the “cells survived (MTT)” value (MDA-MB-468 cells [1]; 100 µM, 3 h) was 87% and the “cells survived (MTT)” value (MDA-MB-468 cells [1]; 100 µM, 12 h) was 68%. For the same compound, the “cytotoxicity to MDA-MB-468 cells (MTT), in words” value (MDA-MB-468 cells [1]; up to 12 h (abstract: 50 µM)) was “did not impose cytotoxicity; also recorded: nontoxic”, the “Kcat of furin relative to Boc-RVRR-AMC” value (furin [2]; calculated, Figure S10) was 35 times and the “Kcat/KM of furin relative to Boc-RVRR-AMC” value (furin [2]; calculated, Figure S10) was 15 times. For the same compound, the “binding affinity to furin, fold lower than that of Boc-RVRR-AMC” value (furin [2]; from KM values) was 2.4 fold, the “time in which furin-controlled condensation was accomplished” value (furin [3]) was no more than 2 h and the “cell permeability (intracellular fluorescence)” value (MDA-MB-468 cells [4]) was “good cell permeability”. For the same compound, the “UV-vis absorption at 500-700 nm (light scattering, aggregation)” value [5] was “obvious increase of absorption”.
In the case of “Acetyl-Arg-Val-Arg-Arg-Cys(StBu)-Lys(^18F-FB)-CBT [compound 1]”, the “cellular uptake (plateau)” value (MDA-MB-468 cells [6]) is reported as 20.4 % of total radioactivity, the Cmax [7] is reported as 7.471 mCi L^-1 and the “mean AUC0-t” value [7] is reported as 452.2 min mCi L^-1. The “initial radioactivity retained after cell efflux” value (“initial radioactivity retained” below) (MDA-MB-468 cells [8]; 4 μCi of 1 alone, 1 h pre-incubation 37 °C, 1 million cells) was 13.1 ± 1.2%, the “initial radioactivity retained” value (MDA-MB-468 cells [8]; 4 μCi of 1 co-incubated with 5 μM 1-Cold) was 20.3 ± 4.2% and the “initial radioactivity retained” value (MDA-MB-468 cells [8]; 4 μCi of 1 co-incubated with 25 μM 1-Cold) was 28.5 ± 1.4%. The “initial radioactivity retained” value (MDA-MB-468 cells [8]; 4 μCi of 1 co-incubated with 50 μM 1-Cold) was 32.1 ± 0.9%, the “tumor uptake ratio (Co-injected/1 alone)” value (MDA-MB-468 tumor; 10 min p.i.) was 2.5 and the “tumor uptake of 1” value (MDA-MB-468 tumor; 10 min p.i., 85 µCi 1 alone) was 1.02 ± 0.19 % ID/g. The “tumor uptake of 1” value (MDA-MB-468 tumor; 10 min p.i., co-injected 85 µCi 1 + 20 µmol/kg 1-Cold) was 2.52 ± 0.95 % ID/g, the “tumor uptake ratio (Co-injected/1 alone)” value (MDA-MB-468 tumor; 30 min p.i.) was 3.6 and the “tumor uptake of 1” value (MDA-MB-468 tumor; 30 min p.i., 85 µCi 1 alone) was 1.12 ± 0.08 % ID/g. The “tumor uptake of 1” value (MDA-MB-468 tumor; 30 min p.i., co-injected 85 µCi 1 + 20 µmol/kg 1-Cold) was 4.08 ± 0.48 % ID/g, the “tumor uptake ratio (Co-injected/1 alone)” value (MDA-MB-468 tumor; 60 min p.i.) was 6.4 and the “tumor uptake of 1” value (MDA-MB-468 tumor; 60 min p.i., 85 µCi 1 alone) was 0.52 ± 0.18 % ID/g. The “tumor uptake of 1” value (MDA-MB-468 tumor; 60 min p.i., co-injected 85 µCi 1 + 20 µmol/kg 1-Cold) was 3.31 ± 1.22 % ID/g, the “tumor uptake ratio (Co-injected/1 alone)” value (MDA-MB-468 tumor; 120 min p.i.) was 7.9 and the “tumor uptake of 1” value (MDA-MB-468 tumor; 120 min p.i., co-injected 85 µCi 1 + 20 µmol/kg 1-Cold) was 2.27 ± 1.86 % ID/g. The “tumor uptake of 1” value (MDA-MB-468 tumor; 240 min p.i., 85 µCi 1 alone) was 0.19 ± 0.03 % ID/g, the “tumor uptake of 1” value (MDA-MB-468 tumor; 240 min p.i., co-injected 85 µCi 1 + 20 µmol/kg 1-Cold) was 1.55 ± 1.75 % ID/g and the “tumor uptake ratio (Co-injected/1 alone)” value (MDA-MB-468 tumor; 360 min p.i.) was 6.5. The “tumor uptake of 1” value (MDA-MB-468 tumor; 360 min p.i., 85 µCi 1 alone) was 0.19 ± 0.05 % ID/g and the “tumor uptake of 1” value (MDA-MB-468 tumor; 360 min p.i., co-injected 85 µCi 1 + 20 µmol/kg 1-Cold) was 1.28 ± 1.07 % ID/g.
In the case of Boc-RVRR-{AMC} [Boc-RVRR-AMC], the “speed of furin cleavage of commercial substrate” value (furin [9]) is listed as 1 pmol/U per min.

Source: article PMC4508496 (Theranostics, 2015)
